In PMC11892073 (Journal of Enzyme Inhibition and Medicinal Chemistry, 2025):

System: DU-145 prostate cancer cells
Test: In vitro antiproliferation assay
Assay type: cell-based
Details: Homo sapiens, DU-145, 72 h, read-out: DU-145 (IC50, nM)
How it was run: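 DU-145 cells (ATCC) grown in medium with 10% (v/v) FBS, 50 units/ml penicillin and 50 µg/ml streptomycin at 37 °C, 5% CO2. Seeded at 5 × 10^4 cells/well, left overnight, then exposed to varying test compound concentrations for 72 h at 37 °C. A 5 mg/mL MTT solution was added for 4 h. Supernatant was removed by centrifugation and crystals dissolved in DMSO. A570 was read. IC50 came from nonlinear regression; mean ± SD, n = 3.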

CC[C@@H]1C(=O)N(C)c2cnc(Nc3ccc(C(=O)N[C@H]4CC[C@H](N5CCN(CC6CC6)CC5)CC4)cc3OC)nc2N1C(C)C [BI-6727, volasertib]
IC50: 4.03 ± 0.15 nM
